Laboratory results from ChEMBL document CHEMBL4014299, “Synthesis and anti-HIV activities of unsymmetrical long chain dicarboxylate esters of dinucleoside reverse transcriptase inhibitors” (Bioorg Med Chem Lett, 2017).

Legend:
Assay type in all cases: cell-based
[1] = Cytotoxicity against human P4R5 MAGI cells after 2 hrs by MTT assay
Method in brief: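 Cytotoxicity to target cells by MTT assay, giving CC50 (50% toxic concentration). Run in triplicate (n = 3).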

[2] = Inhibition of HIV1 3B […] reverse transcriptase infected in human P4R5 MAGI cells assessed as reduction in viral infection after 2 hrs by Galacto-Star beta-galactosidase reporter gene assay; details: Human immunodeficiency virus 1, 3B
Method in brief: (§1)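 Single-round infection against cell-free virus: compounds, virus and target cells incubated together 2 h, cells washed, then cultured a further 48 h. Infection read as HIV-LTR-driven galactosidase expression; EC50 = 50% effective concentration. Line 2 uses the X4 (lymphocytotropic) strain, line 3 the R5 (monocytotropic) strain. DMSO served as negative control and dextran sulfate as positive control. Triplicate (n = 3).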

[3] = Inhibition of HIV1 BaL […] reverse transcriptase infected in human P4R5 MAGI cells assessed as reduction in viral infection after 2 hrs by Galacto-Star beta-galactosidase reporter gene assay; details: Human immunodeficiency virus 1, BaL; method in brief: as §1

Row | SMILES | CC50 at 2 h [1] [µM] | EC50 [2] [µM] | EC50 [3] [µM]
1 | Cc1cn([C@H]2C[C@H](N=[N+]=[N-])[C@@H](COC(=O)CCCCCCC(=O)OC[C@H]3O[C@@H](n4cc(C)c(=O)[nH]c4=O)C[C@@H]3N=[N+]=[N-])O2)c(=O)[nH]c1=O | > 148 | 0.2 | < 0.15
2 | Cc1cn([C@H]2C[C@H](F)[C@@H](COC(=O)CCC(=O)OC[C@@H]3O[C@H](n4ccc(N)nc4=O)CS3)O2)c(=O)[nH]c1=O | > 180 | 44.5 | 42.2
3 | Cc1cn([C@H]2C[C@H](N=[N+]=[N-])[C@@H](COC(=O)CCC(=O)OC[C@H]3O[C@@H](n4cc(C)c(=O)[nH]c4=O)C[C@@H]3N=[N+]=[N-])O2)c(=O)[nH]c1=O | > 162 | 14 | 68.1
4 | Cc1cn([C@H]2C[C@H](F)[C@@H](COC(=O)CCCCCCCCCCCCC(=O)O)O2)c(=O)[nH]c1=O | > 61 | 1.8 | 0.55
5 | Cc1cn([C@H]2C[C@H](F)[C@@H](COC(=O)CCCCCCCCCCCCC(=O)OC[C@@H]3O[C@H](n4cc(F)c(N)nc4=O)CS3)O2)c(=O)[nH]c1=O | > 42 | 0.047 | 0.075
6 | Cc1cn([C@H]2C[C@H](N=[N+]=[N-])[C@@H](COC(=O)CCC(=O)OC[C@H]3O[C@@H](n4cc(C)c(=O)[nH]c4=O)C[C@@H]3F)O2)c(=O)[nH]c1=O | > 168 | 14.7 | 17.5
7 | Cc1cn([C@H]2C[C@H](F)[C@@H](COC(=O)CCC(=O)OC[C@H]3O[C@@H](n4cc(C)c(=O)[nH]c4=O)C[C@@H]3F)O2)c(=O)[nH]c1=O | > 175 | 3.7 | 3
8 | Cc1cn([C@H]2C[C@H](F)[C@@H](COC(=O)CCCCCCCCCCCCC(=O)OC[C@@H]3O[C@H](n4ccc(N)nc4=O)CS3)O2)c(=O)[nH]c1=O | > 43 | 0.1 | 0.07
9 | Nc1ccn([C@@H]2CS[C@H](COC(=O)CCCCCCC(=O)OC[C@@H]3O[C@H](n4ccc(N)nc4=O)CS3)O2)c(=O)n1 | > 168 | 26.6 | 4.7
10 | Cc1cn([C@H]2C[C@H](F)[C@@H](COC(=O)CCCCCCC(=O)OC[C@H]3O[C@@H](n4cc(C)c(=O)[nH]c4=O)C[C@@H]3F)O2)c(=O)[nH]c1=O | > 160 | 0.4 | 0.5
11 | Nc1ccn([C@@H]2CS[C@H](COC(=O)CCCCCCCCCCCCC(=O)OC[C@@H]3O[C@H](n4cc(F)c(N)nc4=O)CS3)O2)c(=O)n1 | > 43 | 0.18 | 0.073
12 | Cc1cn([C@H]2C[C@H](N=[N+]=[N-])[C@@H](COC(=O)CCC(=O)OC[C@@H]3O[C@H](n4ccc(N)nc4=O)CS3)O2)c(=O)[nH]c1=O | > 173 | 16.1 | 19.2
13 | Cc1cn([C@H]2C[C@H](F)[C@@H](CO)O2)c(=O)[nH]c1=O [ALOVUDINE] | > 410 | 0.8 | 3.3
14 | Nc1nc(=O)n([C@@H]2CS[C@H](CO)O2)cc1F [EMTRICITABINE] | > 200 | 1.9 | 0.7
15 | Nc1ccn([C@@H]2CS[C@H](CO)O2)c(=O)n1 [LAMIVUDINE] | 80.3 | 32.7 | 11.3
16 | Cc1cn([C@H]2C[C@H](N=[N+]=[N-])[C@@H](CO)O2)c(=O)[nH]c1=O [ZIDOVUDINE] | > 374 | 34.4 | 129
